From ChEMBL document CHEMBL3745596, “Chlorophenoxy aminoalkyl derivatives as histamine H(3)R ligands and antiseizure agents” (Bioorg Med Chem, 2016) come the findings set out here.

Structures are written as SMILES. Active and inactive are the calls of the source.

Data set [1] deals with Mus musculus. The data set can be described thus: Neurotoxicity in CF1 albino mouse at 3 mg/kg, ip after 0.5 hrs by rotarod test. The settings on record: in vivo. In kind it is toxicity, organism-based. The method, boiled down:
(§1)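 Rotarod neurotoxicity in male albino CF-1 mice dosed ip with compound suspended in 0.5% methylcellulose. Animal placed on a 1 inch diameter knurled plastic rod rotating at 6 rpm. Neurotoxicity scored when the animal falls off three times within 1 min. Readout is number of animals toxic/number tested at the stated time after dosing. TD50 with 95% confidence interval from the quantitative study.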

The test system of data set [2] is Mus musculus. In words: Anticonvulsant activity in CF1 albino mouse assessed as protection against maximal electroshock-induced seizure at 30 mg/kg, ip after 4 hrs. The format is functional, organism-based. The method, boiled down:
(§2)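 Male CF-1 mice dosed ip as suspension in 0.5% methylcellulose. Corneal electrodes deliver 60 Hz alternating current, 50 mA for […], after a drop of 0.5% tetracaine HCl in 0.9% NaCl per eye. Protection means abolition of hindlimb tonic extension; scored as protected/tested, or ED50 with 95% confidence interval.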

Data set [3] has as its system Mus musculus. In words: Anticonvulsant activity in CF1 albino mouse assessed as protection against subcutaneous pentetrazole-induced seizure at 30 mg/kg, ip after 4 hrs. The format is functional, organism-based. In a few lines: (§3)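 Male CF-1 mice, ip in 0.5% methylcellulose; pentetrazole at CD97 (85 mg/kg) injected subcutaneously in a loose fold of neck skin. Observed 30 min; absence of even a threshold seizure (single clonic spasm lasting at least 5 s) counted as protection. Scored protected/tested, or ED50.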

For data set [4], the system named is Mus musculus. The data set can be described thus: Anticonvulsant activity in CF1 albino mouse assessed as protection against maximal electroshock-induced seizure at 3 mg/kg, ip after 0.5 hrs. In kind it is functional, organism-based. In a few lines: as §2
(In the maximal electroshock model the usual endpoint is tonic extension of the hind limbs.)

Data set [5] relates to Rattus norvegicus. In words: Anticonvulsant activity in Sprague-Dawley rat assessed as protection against maximal electroshock-induced seizure at 30 mg/kg, po. The format is functional.
Data set [6] concerns Mus musculus. In words: Neurotoxicity in CF1 albino mouse at 300 mg/kg, ip after 4 hrs by rotarod test. To be noted: in vivo. In kind it is toxicity, organism-based. The method, boiled down: as §1
(The rotarod test checks motor coordination on a turning rod.)

Data set [7] deals with Mus musculus. In words: Neurotoxicity in CF1 albino mouse at 30 mg/kg, ip after 4 hrs by rotarod test. To be noted: in vivo. In kind it is toxicity, organism-based. In a few lines:
as §1

Data set [8] concerns the target Histamine H3 receptor (Homo sapiens, UniProt Q9Y5N1). The data set can be described thus: Displacement of [3H]-Nalpha-methylhistamine from human recombinant histamine H3 receptor expressed in HEK293 cells after 90 mins. The format is cell-based. (In a radioligand displacement assay an active substance lowers the binding of a labelled ligand.)
In data set [9] the test system is Mus musculus. The data set can be described thus: Neurotoxicity in CF1 albino mouse at 30 mg/kg, ip after 0.5 hrs by rotarod test. The settings on record: in vivo. The format is toxicity, organism-based. In a few lines:
as §1

Data set [10] has as its system Mus musculus. The data set can be described thus: Neurotoxicity in CF1 albino mouse at 50 mg/kg, ip after 1 hr by rotarod test. The format is toxicity, organism-based. To be noted: in vivo. The method, boiled down:
as §1

Data set [11] concerns Mus musculus. In words: Neurotoxicity in CF1 albino mouse assessed as death at 300 mg/kg, ip after 0.5 hrs by rotarod test. In kind it is toxicity, organism-based. To be noted: in vivo. In a few lines: (§4)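 Male albino CF-1 mice dosed ip with compound suspended in 0.5% methylcellulose, then placed on a 1-inch knurled plastic rod turning at 6 rpm. A fall three times within 1 min counted as neurotoxicity. Observations were made at 0.5 h and 4 h after dosing. Result given as animals showing toxicity per animals tested, with the kind of toxicity recorded.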

The test system of data set [12] is Mus musculus. The data set can be described thus: Anticonvulsant activity in CF1 albino mouse assessed as protection against maximal electroshock-induced seizure at 100 mg/kg, ip after 0.5 hrs. The format is functional, organism-based. The method, boiled down: as §2
In data set [13] the test system is Mus musculus. In words: Anticonvulsant activity in CF1 albino mouse assessed as protection against maximal electroshock-induced seizure at 30 mg/kg, ip after 0.5 hrs. In kind it is functional, organism-based. The method, boiled down: as §2
Data set [14] deals with Mus musculus. In words: Anticonvulsant activity in CF1 albino mouse assessed as protection against maximal electroshock-induced seizure at 100 mg/kg, ip after 4 hrs. In kind it is functional, organism-based. In a few lines:
as §2

The subject of data set [15] is Mus musculus. In words: Anticonvulsant activity in CF1 albino mouse assessed as protection against subcutaneous pentetrazole-induced seizure at 30 mg/kg, ip after 0.5 hrs. The format is functional, organism-based. The method, boiled down: as §3
Data set [16] has as its system Mus musculus. The data set can be described thus: Neurotoxicity in CF1 albino mouse at 10 mg/kg, ip after 0.5 hrs by rotarod test. The format is toxicity, organism-based. The settings on record: in vivo. The method, boiled down: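 Rotarod neurotoxicity in male CF-1 mice dosed ip as 0.5% methylcellulose suspension: mouse placed on 1 inch knurled rod rotating at 6 rpm; toxicity when the animal falls off three times within 1 min, with other signs noted. Scored as toxic/tested at 0.5 h and 4 h.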

Data set [17] concerns Mus musculus. In words: Neurotoxicity in CF1 albino mouse at 100 mg/kg, ip after 4 hrs by rotarod test. The settings on record: in vivo. The format is toxicity, organism-based. In a few lines:
as §1

Data set [18] concerns Mus musculus. The data set can be described thus: Neurotoxicity in CF1 albino mouse at 50 mg/kg, ip after 2 hrs by rotarod test. In kind it is toxicity, organism-based. To be noted: in vivo. The method, boiled down: as §1
In data set [19] the test system is Mus musculus. The data set can be described thus: Anticonvulsant activity in CF1 albino mouse assessed as protection against maximal electroshock-induced seizure at 10 mg/kg, ip after 0.5 hrs. The format is functional, organism-based. In a few lines: as §2
Data set [20] relates to Mus musculus. The data set can be described thus: Neurotoxicity in CF1 albino mouse at 50 mg/kg, ip after 4 hrs by rotarod test. The settings on record: in vivo. The format is toxicity, organism-based. In a few lines: as §1
The test system of data set [21] is Mus musculus. In words: Anticonvulsant activity in CF1 albino mouse assessed as protection against 6 Hz-psychomotor-induced seizure at 50 mg/kg, ip after 0.25 hrs. The format is functional, organism-based. In a few lines:
(§5)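 Male CF-1 mice, ip suspension in 0.5% methylcellulose. Corneal stimulation 0.2 ms monopolar rectangular pulses at 6 Hz, 32 mA for 3 s via constant-current device; mice without minimal clonic phase seizure counted protected. Groups of four; read at 0.25, 0.5, 1, 2, 4 h; result as protected/tested.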

The subject of data set [22] is Mus musculus. The data set can be described thus: Anticonvulsant activity in ip dosed CF1 albino mouse assessed as protection against subcutaneous pentetrazole-induced seizure after 0.25 hrs. The format is functional. The method, boiled down:
as §3

The test system of data set [23] is Mus musculus. The data set can be described thus: Anticonvulsant activity in CF1 albino mouse assessed as protection against subcutaneous pentetrazole-induced seizure at 100 mg/kg, ip after 4 hrs. The format is functional, organism-based. In a few lines: as §3
Data set [24] has as its system Mus musculus. In words: Anticonvulsant activity in CF1 albino mouse assessed as protection against subcutaneous pentetrazole-induced seizure at 100 mg/kg, ip after 0.5 hrs. In kind it is functional, organism-based. The method, boiled down:
as §3

The test system of data set [25] is Mus musculus. In words: Neurotoxicity in CF1 albino mouse assessed as unable to grasp rotarod and death at 100 mg/kg, ip after 0.5 hrs by rotarod test. The format is toxicity, organism-based. The settings on record: in vivo. The method, boiled down:
as §4

In data set [26] the test system is Mus musculus. In words: Anticonvulsant activity in CF1 albino mouse assessed as protection against 6 Hz-psychomotor-induced seizure at 50 mg/kg, ip after 4 hrs. The format is functional, organism-based. In a few lines: as §5
For data set [27], the system named is Mus musculus. In words: Anticonvulsant activity in CF1 albino mouse assessed as protection against 6 Hz-psychomotor-induced seizure at 50 mg/kg, ip after 2 hrs. The format is functional, organism-based. The method, boiled down:
as §5

For data set [28], the system named is Mus musculus. The data set can be described thus: Neurotoxicity in CF1 albino mouse at 30 mg/kg, ip after 0.25 to 4 hrs by rotarod test. In kind it is toxicity, organism-based. To be noted: in vivo. The method, boiled down: as §1
For data set [29], the system named is Mus musculus. The data set can be described thus: Anticonvulsant activity in CF1 albino mouse assessed as protection against 6 Hz-psychomotor-induced seizure at 50 mg/kg, ip after 1 hr. The format is functional, organism-based. The method, boiled down:
as §5

Data set [30] relates to Mus musculus. In words: Anticonvulsant activity in CF1 albino mouse assessed as protection against 6 Hz-psychomotor-induced seizure at 50 mg/kg, ip after 0.5 hrs. The format is functional, organism-based. The method, boiled down:
as §5

For data set [31], the system named is Mus musculus. The data set can be described thus: Anticonvulsant activity in CF1 albino mouse assessed as protection against 6 Hz-psychomotor-induced seizure at 30 mg/kg, ip after 0.25 to 4 hrs. In kind it is functional, organism-based. The method, boiled down:
as §5

Broadly, the Ki is the dissociation constant of the complex between target and ligand, obtained from inhibition or displacement. The ED50 is the midpoint of the dose-response relation.

Chain of Histamine H3 receptor (Q9Y5N1 whole entry): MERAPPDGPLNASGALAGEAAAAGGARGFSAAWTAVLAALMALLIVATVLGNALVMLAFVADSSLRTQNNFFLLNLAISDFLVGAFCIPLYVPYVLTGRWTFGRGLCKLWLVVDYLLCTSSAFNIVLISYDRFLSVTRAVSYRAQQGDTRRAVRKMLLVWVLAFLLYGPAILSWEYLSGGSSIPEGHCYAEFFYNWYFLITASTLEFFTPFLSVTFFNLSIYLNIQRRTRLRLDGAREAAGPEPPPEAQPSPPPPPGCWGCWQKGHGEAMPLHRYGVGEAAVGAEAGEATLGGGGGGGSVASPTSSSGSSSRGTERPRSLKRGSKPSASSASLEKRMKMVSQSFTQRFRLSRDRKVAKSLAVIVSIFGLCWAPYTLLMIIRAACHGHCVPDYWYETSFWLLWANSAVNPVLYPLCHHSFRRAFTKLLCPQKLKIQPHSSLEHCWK

In the case of `CC1CCN(CCCCCCOc2cccc(Cl)c2)CC1.O=C(O)C(=O)O`, the Activity entry in [1] is “Non-toxic”; in data set [5], 25%; in data set [6], “Non-toxic”; in [7], “Non-toxic”; in [9], “Non-toxic”; in data set [10] it was “Non-toxic”. Also, the Activity result is “Toxic” in data set [11]; “Non-toxic” in data set [16]; “Non-toxic” in data set [17]; “Non-toxic” in [18]; “Non-toxic” in [20]. The result in data set [2], in data set [3], in [4], in [15] and in data set [19] was inactive. The Ki in data set [8] is 412 nM. The result in data set [12], in data set [13], in data set [14] and in data set [21] was Active.
On to `CCCC(CCC)C(=O)O` [VALPROIC ACID], for which, in data set [22], the ED50 stood at 220 mg/kg.
In the case of `Clc1cccc(OCCCCCCCN2CCCCCC2)c1.O=C(O)C(=O)O`, the result in data set [2], in data set [3], in data set [13], in [14], in data set [15] and in data set [23] was inactive. The Activity entry in [6], in [7], in data set [9] and in data set [17] was “Non-toxic” each time. Besides, in data set [8], the Ki is greater than 150000 nM. Further, the outcome in data set [12] was Active.
Consider `Clc1cccc(OCCCCCCN2CCCCCC2)c1.O=C(O)C(=O)O`, for which the outcome in data set [24], in data set [26], in data set [27], in [2], in [3] and in data set [4] was inactive. For the same compound, the outcome in [29], in data set [30], in data set [15], in data set [19], in data set [21] and in [31] was inactive. Moreover, the Activity result in data set [1] is recorded as “Non-toxic”; in [25], “Toxic”; in [28], “Non-toxic”; in [6], “Non-toxic”; in [7], “Non-toxic”; in data set [11], “Toxic”. Further, the Activity entry in [16] and in data set [17] was “Non-toxic” throughout. The Ki in [8] stood at 293 nM. Also, the result in data set [12] and in data set [13] was Active.
